Our source for the IC50 and Ratio values is ChEMBL document CHEMBL1133154, “Inhibition of inducible nitric oxide synthase by acetamidine derivatives of hetero-substituted lysine and homolysine” (Bioorg Med Chem Lett, 2000).

The target of test [1] is Nitric oxide synthase, inducible (Homo sapiens, UniProt P35228). Description: Inhibition of human inducible nitric oxide synthase.
Test [2] has as its target T1, Nitric oxide synthase 1 (Homo sapiens, UniProt P29475). Description: Inhibition of human neuronal Nitric Oxide Synthase.
In test [3] the target is T2, Nitric oxide synthase 3 (Homo sapiens, UniProt P29474).
T2 sequence (P29474 whole entry): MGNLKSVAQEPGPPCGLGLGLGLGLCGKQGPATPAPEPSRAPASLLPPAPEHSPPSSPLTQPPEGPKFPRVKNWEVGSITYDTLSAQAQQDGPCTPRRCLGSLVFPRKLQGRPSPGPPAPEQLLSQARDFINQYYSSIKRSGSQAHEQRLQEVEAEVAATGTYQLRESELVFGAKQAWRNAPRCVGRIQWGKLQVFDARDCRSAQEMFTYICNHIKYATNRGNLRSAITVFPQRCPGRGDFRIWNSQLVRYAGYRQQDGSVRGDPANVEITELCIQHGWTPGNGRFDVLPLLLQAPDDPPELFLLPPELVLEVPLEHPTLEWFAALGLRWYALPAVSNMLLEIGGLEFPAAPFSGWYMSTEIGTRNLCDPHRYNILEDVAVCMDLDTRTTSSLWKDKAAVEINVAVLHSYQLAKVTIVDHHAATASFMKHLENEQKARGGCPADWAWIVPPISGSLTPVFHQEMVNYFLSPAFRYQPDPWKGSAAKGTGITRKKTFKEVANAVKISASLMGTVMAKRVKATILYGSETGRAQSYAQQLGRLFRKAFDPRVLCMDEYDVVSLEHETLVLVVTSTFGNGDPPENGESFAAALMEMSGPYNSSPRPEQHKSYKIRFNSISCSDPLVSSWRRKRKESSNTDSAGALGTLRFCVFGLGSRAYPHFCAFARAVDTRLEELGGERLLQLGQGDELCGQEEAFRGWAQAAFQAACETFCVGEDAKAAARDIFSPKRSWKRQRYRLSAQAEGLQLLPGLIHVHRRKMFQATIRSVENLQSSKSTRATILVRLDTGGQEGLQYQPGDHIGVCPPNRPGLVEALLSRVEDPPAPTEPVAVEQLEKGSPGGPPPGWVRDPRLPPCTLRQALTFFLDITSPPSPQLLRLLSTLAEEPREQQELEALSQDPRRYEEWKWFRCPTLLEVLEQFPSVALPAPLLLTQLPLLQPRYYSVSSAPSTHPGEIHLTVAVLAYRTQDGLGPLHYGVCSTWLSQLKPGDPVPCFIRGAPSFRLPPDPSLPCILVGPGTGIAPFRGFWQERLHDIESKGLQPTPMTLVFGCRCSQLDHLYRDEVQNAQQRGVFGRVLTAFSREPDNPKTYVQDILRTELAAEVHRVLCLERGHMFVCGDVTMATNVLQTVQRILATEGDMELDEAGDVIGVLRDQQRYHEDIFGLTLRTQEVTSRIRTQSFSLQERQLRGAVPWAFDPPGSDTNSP
Description: Inhibition of human endothelial Nitric Oxide Synthase.

In test [4] the target is Nitric oxide synthase (inducible and endothelial) (Homo sapiens) (UniProt P35228+P29474). The test can be described thus: Ratio of Endothelial Nitric Oxide Synthase to Inducible nitric oxide synthase. The format is protein assay.
For test [5], the target named is Nitric oxide sythases; iNOS & nNOS (Homo sapiens) (UniProt P29475+P35228). Description: Ratio of binding to Neuronal nitric oxide synthase and Inducible nitric oxide synthase. The format is protein assay.
Chain of Nitric oxide sythases; iNOS & nNOS (Homo sapiens) (P29475 whole entry, looked up, canonical isoform): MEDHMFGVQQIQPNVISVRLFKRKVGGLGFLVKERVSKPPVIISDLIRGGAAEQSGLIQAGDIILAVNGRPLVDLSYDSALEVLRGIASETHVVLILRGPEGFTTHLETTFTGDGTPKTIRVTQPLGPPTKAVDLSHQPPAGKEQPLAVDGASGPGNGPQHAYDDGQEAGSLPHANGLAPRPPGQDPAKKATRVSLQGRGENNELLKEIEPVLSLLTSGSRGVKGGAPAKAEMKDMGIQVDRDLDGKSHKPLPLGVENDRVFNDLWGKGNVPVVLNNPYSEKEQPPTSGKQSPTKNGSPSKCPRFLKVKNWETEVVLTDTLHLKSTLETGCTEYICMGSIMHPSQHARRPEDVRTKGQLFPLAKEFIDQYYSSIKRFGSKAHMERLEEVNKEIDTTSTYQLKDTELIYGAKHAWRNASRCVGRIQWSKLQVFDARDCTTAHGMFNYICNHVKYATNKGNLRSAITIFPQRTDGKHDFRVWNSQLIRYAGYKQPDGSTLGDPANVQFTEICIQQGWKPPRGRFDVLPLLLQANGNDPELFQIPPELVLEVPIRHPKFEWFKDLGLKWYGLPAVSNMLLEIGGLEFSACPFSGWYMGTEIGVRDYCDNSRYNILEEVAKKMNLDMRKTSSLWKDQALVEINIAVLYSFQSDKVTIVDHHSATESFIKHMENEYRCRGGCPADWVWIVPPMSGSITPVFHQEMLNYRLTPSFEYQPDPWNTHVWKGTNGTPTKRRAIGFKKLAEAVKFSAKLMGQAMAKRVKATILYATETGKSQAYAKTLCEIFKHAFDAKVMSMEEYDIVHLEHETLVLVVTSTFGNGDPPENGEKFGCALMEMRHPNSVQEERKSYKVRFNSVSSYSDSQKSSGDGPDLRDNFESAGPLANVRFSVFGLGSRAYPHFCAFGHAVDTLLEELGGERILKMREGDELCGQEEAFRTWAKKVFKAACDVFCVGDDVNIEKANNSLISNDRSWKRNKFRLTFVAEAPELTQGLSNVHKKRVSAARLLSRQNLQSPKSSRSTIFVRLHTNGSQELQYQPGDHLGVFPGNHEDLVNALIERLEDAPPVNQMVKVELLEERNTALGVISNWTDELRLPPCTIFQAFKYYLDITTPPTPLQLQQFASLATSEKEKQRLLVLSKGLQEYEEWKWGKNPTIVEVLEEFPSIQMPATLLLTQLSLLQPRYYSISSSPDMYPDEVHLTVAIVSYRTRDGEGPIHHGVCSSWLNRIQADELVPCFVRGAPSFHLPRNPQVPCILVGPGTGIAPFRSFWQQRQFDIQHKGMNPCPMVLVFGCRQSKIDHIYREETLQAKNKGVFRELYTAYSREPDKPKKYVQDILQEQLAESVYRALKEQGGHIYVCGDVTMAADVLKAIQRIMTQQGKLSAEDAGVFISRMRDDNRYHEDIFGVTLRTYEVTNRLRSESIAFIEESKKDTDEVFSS
Chain of Nitric oxide sythases; iNOS & nNOS (Homo sapiens) (P35228 whole entry, looked up, canonical isoform): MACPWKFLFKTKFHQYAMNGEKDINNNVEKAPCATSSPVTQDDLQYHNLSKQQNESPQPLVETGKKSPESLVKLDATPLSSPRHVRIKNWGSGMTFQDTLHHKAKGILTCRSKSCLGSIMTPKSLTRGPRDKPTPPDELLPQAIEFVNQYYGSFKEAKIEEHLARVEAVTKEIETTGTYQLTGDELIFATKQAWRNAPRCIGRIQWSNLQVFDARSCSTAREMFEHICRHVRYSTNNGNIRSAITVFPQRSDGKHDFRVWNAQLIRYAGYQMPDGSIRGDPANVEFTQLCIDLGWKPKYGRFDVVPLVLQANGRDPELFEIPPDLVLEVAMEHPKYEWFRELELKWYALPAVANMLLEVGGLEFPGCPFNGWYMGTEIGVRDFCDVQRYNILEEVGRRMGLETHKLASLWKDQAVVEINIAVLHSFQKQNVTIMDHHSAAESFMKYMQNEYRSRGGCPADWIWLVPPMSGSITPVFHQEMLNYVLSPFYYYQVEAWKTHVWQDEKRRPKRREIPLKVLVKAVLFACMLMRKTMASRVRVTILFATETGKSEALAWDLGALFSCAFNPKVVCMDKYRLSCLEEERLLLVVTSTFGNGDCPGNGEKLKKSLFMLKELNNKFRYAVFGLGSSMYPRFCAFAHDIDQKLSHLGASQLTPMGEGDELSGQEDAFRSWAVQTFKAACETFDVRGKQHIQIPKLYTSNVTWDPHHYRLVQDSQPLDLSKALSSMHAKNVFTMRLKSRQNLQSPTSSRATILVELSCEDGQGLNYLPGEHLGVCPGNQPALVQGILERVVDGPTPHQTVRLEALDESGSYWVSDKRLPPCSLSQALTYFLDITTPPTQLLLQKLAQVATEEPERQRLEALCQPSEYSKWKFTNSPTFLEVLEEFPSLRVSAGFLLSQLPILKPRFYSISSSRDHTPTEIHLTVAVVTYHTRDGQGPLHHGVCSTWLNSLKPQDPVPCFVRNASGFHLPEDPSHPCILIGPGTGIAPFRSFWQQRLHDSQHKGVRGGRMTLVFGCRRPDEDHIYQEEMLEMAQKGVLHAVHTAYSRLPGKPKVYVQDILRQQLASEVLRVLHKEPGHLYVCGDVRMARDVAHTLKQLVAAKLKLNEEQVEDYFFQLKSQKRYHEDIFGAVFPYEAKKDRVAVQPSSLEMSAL
The target in test [6] is T1, Nitric oxide synthase 1. The test can be described thus: Concentration required for inhibition of neuronal Nitric Oxide Synthase in human. In a few lines: (§1)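 Recombinant human NOS enzymes (endothelial or neuronal isoform) were tested in an oxyhaemoglobin assay. Readings were taken 15–30 min after inhibitor addition so that time-dependent inhibition could develop, and IC50 values were derived from those readings.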

Test [7] concerns the target T2, Nitric oxide synthase 3. Description: Concentration required for inhibition of endothelial Nitric Oxide Synthase in human. In a few lines:
as §1

Structures are written as SMILES. pIC50: −log10 of the molar value.

Chain of Nitric oxide synthase, inducible (P35228 whole entry): as the sequence (P35228 whole entry, looked up, canonical isoform) above
T1 sequence (P29475 whole entry): as the sequence (P29475 whole entry, looked up, canonical isoform) above

Take `CC(=N)NCCCSC[C@H](N)C(=O)O`: the figures for the pIC50 (in test [1]; against Nitric oxide synthase 1 [2]; against Nitric oxide synthase 3 [3]) were 4.21, below 4.00 and below 4.00, respectively.

For `CC(=N)NCC[S+]([O-])C[C@@H](N)C(=O)O` (stereo not given in full), the negative logarithm of the IC50 (pIC50) (in general, the negative decadic logarithm of the IC50, by convention in mol/L) in test [1] was 5.10; against Nitric oxide synthase 1 [2] it was 4.17; against Nitric oxide synthase 3 [3], 3.81. For the same molecule, the results for the Ratio in test [4] and in test [5] were 19 and 9, respectively.

As to `CC(=N)NCCSC[C@H](N)C(=O)O`, the pIC50 in test [1] was 5.27; against Nitric oxide synthase 1 [2], 4.28; at Nitric oxide synthase 3 [3], below 4.00. Moreover, the Ratio was above 18 in test [4] and 10 in test [5].

For `CC(=N)NCCSCC[C@H](N)C(=O)O` [GW-274150], the pIC50 is 5.85 in test [1], 3.84 against Nitric oxide synthase 1 [2] and 3.33 against Nitric oxide synthase 3 [3]. The values for the Ratio in test [4] and in test [5] were 333 and 104, respectively.

For the molecule `CC(=N)NCCCCCC(N)C(=O)O` (stereo not given), the negative-log IC50 (pIC50) was 4.70 in test [1], below 4.00 against Nitric oxide synthase 1 [2] and below 4.00 against Nitric oxide synthase 3 [3]. Further, the Ratio in test [4] and in test [5] was above 5 throughout.

For the molecule `CC(=N)NCCOC[C@H](N)C(=O)O`, the pIC50 is 5.92 in test [1], 4.94 against Nitric oxide synthase 1 [2] and 4.89 against Nitric oxide synthase 3 [3]. Further, the Ratio in test [4] turned out to be 11; in test [5], 10.

`CC(=N)NCCCS(=O)(=O)C[C@H](N)C(=O)O`: the pIC50 (in test [1]; on Nitric oxide synthase 1 [2]; against Nitric oxide synthase 3 [3]) was below 4.00 throughout.

Consider `CC(=N)NCCS(=O)(=O)CCC(N)C(=O)O` (stereo not given), for which the pIC50 (on Nitric oxide synthase 1 [6]; in test [1]; against Nitric oxide synthase 3 [3]) was below 4.00 throughout.

Turning to `CC(=N)NCCCOC[C@H](N)C(=O)O`, the negative logarithm of the IC50 (pIC50) (in test [1]; against Nitric oxide synthase 1 [2]; on Nitric oxide synthase 3 [3]) was below 4.00 in each case.

In the case of `CC(=N)NCCOCCC(N)C(=O)O` (stereo not given), the negative-log IC50 (pIC50) in test [1] is 5.85; at Nitric oxide synthase 1 [2] it was 5.22; against Nitric oxide synthase 3 [3] it was 4.14. Moreover, the results for the Ratio in test [4] and in test [5] were 51 and 5, respectively.

As to `CC(=N)NCCS(=O)(=O)C[C@@H](N)C(=O)O`, the negative-log IC50 (pIC50) is 5.10 in test [1], 3.20 against Nitric oxide synthase 1 [2] and below 3.00 against Nitric oxide synthase 3 [3]. The Ratio in test [4] was above 125; in test [5], 78.

On to `CC(=N)NCC[S+]([O-])CCC(N)C(=O)O` (stereo not given), for which the pIC50 (in test [1]; on Nitric oxide synthase 1 [2]; against Nitric oxide synthase 3 [3]) was below 4.00 in each case.

`CC(=N)NCCCC[C@@H](N)C(=O)O`: the pIC50 in test [1] was 5.80; on Nitric oxide synthase 1 [2] it was 4.43; on Nitric oxide synthase 3 [3], 4.11. The Ratio turned out to be 49 in test [4] and 23 in test [5].

`CC(=N)NCCSCC[C@@H](N)C(=O)O`: the pIC50 in test [1] is 5.23; at Nitric oxide synthase 1 [2] it was below 4.00; at Nitric oxide synthase 3 [3], below 4.00. Further, the Ratio in test [4] and in test [5] was above 17 in each case.

As for `CC(=N)NCCSC[C@@H](N)C(=O)O`, the negative logarithm of the IC50 (pIC50) in test [1] was 6.15; against Nitric oxide synthase 1 [2], 4.88; at Nitric oxide synthase 3 [7], 4.40. The results for the Ratio in test [4] and in test [5] were 57 and 19, respectively.
